Screening results from PubChem BioAssay.
Compounds with a hit are over-represented: about 3.1% of the library has one in this group of screens.
pPAFAH FP inh – pPAFAH (human) enzyme inhibition; Q13093; recombinant pPAFAH, FP-rhodamine probe fluorescence polarization; inhibition, % at 3.39 µM; 330,000 compounds, 1.5% hits;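 active = inhibition above the mean inhibition across the screen plus 3 SD, cut at about 25% in these data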;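 note: inhibitors block binding of the rhodamine activity-based probe so polarization drops; 0% = enzyme with DMSO and 100% = wells lacking pPAFAH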
Apaf-1 inh – inhibitors of human Apaf-1 apoptosome. O14727. reconstituted apoptosome caspase-3 activity, DEVD-Rh110 fluorescence. inhibition, % at 20 µM. 330,000 compounds, 0.71% hits; active = inhibition of at least 40% at 20 µM;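 note: plate controls were DMSO wells for no effect and DEVD-CHO caspase inhibitor wells for full effect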
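System: Apoptosome proteins | Medium: Hepes pH 7.5 with detergent and BSA | Also added: Cytochrome c trigger plus (Z-DEVD)2-Rh110 caspase-3 substrate | Incubation: 30 min compound preincubation, 50 min activation, room temperature | Detection: Rhodamine 110 fluorescence at Ex 480/Em 540 nm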
PAFAH1B2 inh – inhibitors of human PAFAH1B2; P68402; recombinant PAFAH1B2, FP-rhodamine activity probe, fluorescence polarization; inhibition, % at 3.39 µM; 340,000 compounds, 1.2% hits; AID 492953;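 active = inhibition above the mean of all tested compounds plus 3 SD, cut at about 24% in these data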;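 note: 0% = enzyme with DMSO and 100% = wells lacking PAFAH1B2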
Target sequence (P68402 whole entry, looked up): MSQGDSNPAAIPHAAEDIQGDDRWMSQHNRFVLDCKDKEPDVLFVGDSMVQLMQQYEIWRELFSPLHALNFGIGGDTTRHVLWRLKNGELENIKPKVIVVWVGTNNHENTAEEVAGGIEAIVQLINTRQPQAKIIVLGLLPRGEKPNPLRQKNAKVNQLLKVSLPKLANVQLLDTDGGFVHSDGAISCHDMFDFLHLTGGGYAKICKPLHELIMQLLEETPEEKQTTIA
PAFAH1B3 inh – blocks human PAF acetylhydrolase 1B catalytic subunit 3. AID 492972. inhibition, % at 3.39 µM. 340,000 compounds, 0.28% hits. recombinant PAFAH1B3, FP-rhodamine probe, fluorescence polarization. Q15102;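 active = inhibition above the screen-wide average of all tested compounds plus 3 SD, cut at about 25% in these data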;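 note: 0% = enzyme with DMSO only and 100% = wells lacking PAFAH1B3 protein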
Target sequence (Q15102 whole entry, looked up): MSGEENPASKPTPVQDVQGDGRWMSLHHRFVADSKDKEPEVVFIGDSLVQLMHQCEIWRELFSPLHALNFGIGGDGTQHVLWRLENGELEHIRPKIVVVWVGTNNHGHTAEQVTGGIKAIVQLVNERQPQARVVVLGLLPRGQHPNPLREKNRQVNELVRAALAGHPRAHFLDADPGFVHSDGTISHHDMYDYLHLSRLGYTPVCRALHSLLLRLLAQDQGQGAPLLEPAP
PAFAH2 FP inh – inhibitors of human PAFAH2; AID 492956; recombinant PAFAH2, FP-rhodamine activity probe, fluorescence polarization; inhibition, % at 3.39 µM; 340,000 compounds, 0.99% hits;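 active = inhibition above the mean over all tested compounds plus 3 SD, cut at about 30% in these data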;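 note: inhibitors block probe labeling of enzyme so polarization drops; 0% = enzyme with DMSO and 100% = wells lacking PAFAH2 protein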
Active calls of the source: *; · = no result shown.

SMILES	pPAFAH FP inh	Apaf-1 inh	PAFAH1B2 inh	PAFAH1B3 inh	PAFAH2 FP inh
Cc1cccc(NS(=O)(=O)c2cccc(C(=O)N3CCN(S(=O)(=O)c4ccccc4)CC3)c2)c1	10	10	29*	5	6
COc1cccc(NC(=O)Nc2cc(C(=O)O)ccc2N2CC3CC(C2)c2cccc(=O)n2C3)c1 (configuration not stated)	34*	5	7	8	8
COc1ccc(CNC(=O)c2c(N)n(CCCN3CCOCC3)c3nc4ccccc4nc23)cc1	18	87*	2	11	3
NC(=O)c1cc(S(=O)(=O)N2CCCC2)ccc1OCCOc1ccccc1	0	19	6	-1	8
CCOc1ccc(NS(=O)(=O)c2cc3c4c(c2)CCN4C(=O)CC3)cc1	25*	1	1	0	2
CCC(=O)Nc1nc(C)c(-c2csc(Nc3ccccn3)n2)s1	26*	17	0	9	17
CC1CCCC(C)N1C(=O)COC(=O)c1cc(=O)[nH]c2ccccc12 (configuration not stated)	0	2	6	9	3
CC1(C)CC(=O)C(C2C3=C(CC(C)(C)CC3=O)Oc3c(Br)cc(Br)cc32)=C(O)C1 (configuration not stated)	-3	11	4	8	13
O=S(=O)(Nc1cccc(Cl)c1)c1ccc2oc(=S)[nH]c2c1	32*	2	12	2	10
Cc1cn(CC(=O)NCCc2ccccn2)c(=O)[nH]c1=O	·	·	3	10	-7
CCCCn1nc(C(=O)Nc2cc(C(F)(F)F)ccc2N2CCOCC2)ccc1=O	8	21	2	-1	2
CCOc1ccc(NC(=O)Cn2c(=O)n(CCCC(=O)NC3CCN(Cc4ccccc4)CC3)c(=O)c3ccccc32)cc1	3	13	4	7	-3
FC(F)(F)c1ccc2c(c1)C1C=CCC1C(c1ccncc1)N2 (configuration not stated)	·	·	1	7	9
O=C(NCc1cccc2ccsc12)c1cccs1	1	-3	8	8	1
COc1ccccc1NS(=O)(=O)c1ccc(O)c(C(=O)OCC(=O)Nc2ccccc2F)c1	3	1	7	7	34*
COC(=O)C1=C(C)N(Cc2ccccc2)C(=NCc2cccc(Cl)c2)N[C@H]1c1cccc(F)c1	-4	67*	3	6	0
Cc1ccc(CN2C(=O)CSC2c2ccc(F)cc2)cc1 (configuration not stated)	1	10	26*	9	8
CNC(=O)c1cc(Oc2ccc(NC(=O)Nc3ccc(Cl)c(C(F)(F)F)c3)cc2)ccn1	-36	6	-30	-59	-77
COc1ccc(S(=O)(=O)NNC(=O)C23CC4CC(CC(C4)C2)C3)cc1	·	-1	17	6	-4
Cc1cccc(C(=O)OCC(=O)c2c(C)[nH]c3ccccc23)c1O	-4	-14	1	1	3
Cc1ccc(CNC(=O)CCn2cc(-c3ccc(C)cc3)nc2-c2ccncc2)cc1	7	8	16	2	-1
Cn1ncc(Cl)c1C(=O)NCC1CCCO1 (configuration not stated)	-7	-9	5	-7	1
CC(C)CSc1nc2c(=O)[nH][nH]c(=O)c2n1Cc1ccccc1	30*	5	19	9	1
Oc1ccc(C2Nc3cccc4cccc(c34)N2)c(O)c1	2	22	17	36*	-5
COc1ccc(NS(=O)(=O)c2ccc(O)c(C(=O)OCC(=O)NC(C)C3CC4CCC3C4)c2)cc1 (configuration not stated)	31*	10	17	3	20
SMILES	pPAFAH FP inh	Apaf-1 inh	PAFAH1B2 inh	PAFAH1B3 inh	PAFAH2 FP inh
CN(Cc1cccs1)C(=O)CCNS(=O)(=O)c1ccc(Br)cc1	4	6	32*	14	10
COc1cc(NC(=O)CCC(=O)c2cccs2)cc(OC)c1	-1	5	4	0	1
C=CCNC(=O)CSCc1ccc(Br)cc1	1	7	27*	2	2
COc1ccc(OC)c(N2C(=O)c3cccnc3C2=O)c1	5	-5	0	8	1
CCn1c(SCC(=O)Nc2oc(-c3ccccc3)c(-c3ccccc3)c2C#N)nnc1-c1ccco1	21	16	25*	9	11
CCNC(=S)NNC(=O)c1cc(-c2cccc(OCC)c2)nc2ccccc12	16	-15	6	-2	0
O=C(O)c1ccc2c(c1)C1C=CCC1C(c1ccncc1)N2 (configuration not stated)	25*	12	1	21	0
CS(=O)(=O)c1nc(-c2ccccc2)cc(C(F)(F)F)n1	25*	11	-2	3	-4
Cc1cc(Cl)c2oc(C(=O)N(C)CCc3cnn(C)c3)c(C)c2c1	4	7	4	14	0
O=C1CCC(C(=O)OCC(=O)N2N=C3/C(=C/c4ccccc4)CCCC3C2c2ccccc2)N1 (configuration not stated)	7	43*	8	3	2
COCCN(C(=O)COC(=O)C1CC1)c1c(N)n(Cc2ccccc2)c(=O)[nH]c1=O	5	-4	7	0	3
CC(C)(C)c1ccc(CNC(=O)C2CCCN2C(=O)Nc2ccccc2)cc1 (configuration not stated)	-2	10	25*	-1	3
COC(=O)c1cc(NCc2cccs2)ccc1N1CCOCC1	6	1	5	-5	13
Cc1ccc(S(=O)(=O)Nc2ccccc2-c2ccccc2NS(=O)(=O)c2ccc(C)cc2)cc1	25*	21	59*	-6	10
CCOC(=O)NC(=O)CSc1nnnn1-c1ccccc1	-2	-16	3	1	7
CCOC(=O)N1CCN(S(=O)(=O)c2ccc(C(=O)NNc3nc4c(C)cc(C)cc4s3)cc2)CC1	32*	14	·	·	·
O=C1CC(/C=C/c2ccco2)=Nc2ccccc2N1	26*	18	6	10	7
CC1CCCN(CC(=O)Nc2cc(S(=O)(=O)N3CCOCC3)ccc2N2CCCC2)C1 (configuration not stated)	-2	-7	-2	-2	-2
COc1ccc(CNC(=O)Cn2cnc3c(NCc4ccccc4)ncnc32)cc1	5	3	2	5	2
CCC(=O)N1CCc2nc(-c3ccccc3)sc2C1	4	-2	5	9	-4
CC(C)(C)C(=O)Nc1ccc(C(=O)CN2C(=O)NC3(CCOc4ccccc43)C2=O)cc1 (configuration not stated)	1	-5	0	6	2
Cc1ccc(SCC(=O)OCn2nnc3ccccc3c2=O)cc1C	30*	-9	6	6	-8
CCOc1ccc(NC(=O)CN(C)C(=O)COc2cccc3c2OC(C)(C)C3)cc1OCC	-2	-7	1	1	-3
CCN(CC)c1ccc(-c2nn3c(-c4ccccc4OC)nnc3s2)cc1	25*	30	5	-3	0
